Measured values reported in ChEMBL document CHEMBL1156130, “(1-(4-(Naphthalen-2-yl)pyrimidin-2-yl)piperidin-4-yl)methanamine: a wingless beta-catenin agonist that increases bone formation rate” (J Med Chem, 2009).
In brackets after ≈: the same amount, converted by molar mass. Activity calls are given as the source filed them. The calls are words filed in the database; no cut-off is given here.

Tests used:
[1] = Solubility at pH 7.4; assay type: physicochemical; conditions: buffer
[2] = target: Glycogen synthase kinase-3 beta (Homo sapiens, UniProt P49841); experiment: Inhibition of GSK3-beta
[3] = Membrane permeability by PAMPA; assay type: ADME; conditions: read-out: permeability
Rattus norvegicus [4] = experiment: Increase in trabecular bone formation rate in ovariectomized rat measured at 0.3 mg/kg, po once daily after 28 days; assay type: functional, organism-based; set-up: dose 0.3 mg/kg; conditions: Trabecula
How it was run: (§1)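 Ovariectomized rats dosed orally once daily for 28 days at four dose levels; vehicle 0.5% methylcellulose/2% Tween-80. Trabecular bone formation rate in the tibia determined at end of in-life phase. Positive control hPTH given sc.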

[5] = Half life in ovariectomized rat plasma at 2 mg/kg, iv; assay type: ADME, organism-based; set-up: dose 2 mg/kg, route intravenous; conditions: female
How it was run: (§2)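 Ovariectomized rats received a single intravenous dose of 2.0 mg/kg in DMSO vehicle. Plasma drug concentration-time curves gave the PK parameters.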

Rattus norvegicus [6] = experiment: Increase in trabecular bone formation rate in once daily po dosed ovariectomized rat measured after 28 days; assay type: functional, organism-based; conditions: Trabecula; how it was run: as §1
[7] = Metabolic stability in rat liver microsomes assessed as half life at 1 uM; assay type: ADME, Microsome
[8] = Cmax in ovariectomized rat at 10 mg/kg, po; assay type: ADME, organism-based; set-up: dose 10 mg/kg, route oral; conditions: female, in vivo
How it was run: (§3)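 Single oral dose given to ovariectomized rats at 10 mg/kg in 2% MC/0.5% T80 vehicle. Plasma drug concentration was followed over time, and PK parameters were derived from the concentration-time curve.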

[9] = Volume of distribution at steady state in ovariectomized rat at 2 mg/kg, iv; assay type: ADME, organism-based; set-up: dose 2 mg/kg, route intravenous; conditions: female, in vivo, read-out: Vdss; how it was run: as §2
Mus musculus [10] = species on record: Mus musculus; experiment: Increase in trabecular bone formation rate in wild type mouse measured after 7 days; assay type: functional, organism-based; conditions: Trabecula
[11] = AUC (0 to infinity) in ovariectomized rat at 10 mg/kg, po; assay type: ADME, organism-based; set-up: time infinity, dose 10 mg/kg, route oral; conditions: female, plasma
How it was run: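 Single oral dose in ovariectomized rats, vehicle 2% MC/0.5% Tween-80. Plasma drug concentration followed over time; AUC0-∞ taken from the plasma concentration-time curve.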

[12] = AUC (0 to infinity) in ovariectomized rat at 2 mg/kg, iv; assay type: ADME, organism-based; set-up: time infinity, dose 2 mg/kg, route intravenous; conditions: female, plasma
How it was run: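 Single intravenous dose in ovariectomized rats, vehicle DMSO. Plasma drug concentration followed over time; AUC0-∞ taken from the plasma concentration-time curve.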

[13] = Plasma clearance in ovariectomized rat at 2 mg/kg, iv; assay type: ADME, organism-based; set-up: dose 2 mg/kg, route intravenous; conditions: female; how it was run: as §2
[14] = Oral bioavailability in ovariectomized rat at 10 mg/kg; assay type: ADME, organism-based; conditions: female, in vivo; how it was run: as §3
Mus musculus [15] = species on record: Mus musculus; experiment: Increase in trabecular bone formation rate in Dkk1 knockout mouse measured after 7 days; assay type: functional, organism-based; conditions: Trabecula
[16] = Half life in ovariectomized rat plasma at 10 mg/kg, po; assay type: ADME, organism-based; set-up: dose 10 mg/kg, route oral; conditions: female; how it was run: as §3
[17] = Tmax in ovariectomized rat at 10 mg/kg, po; assay type: ADME, organism-based; set-up: dose 10 mg/kg, route oral; conditions: female, in vivo; how it was run: as §3

Glycogen synthase kinase-3 beta, sequence (P49841 whole entry): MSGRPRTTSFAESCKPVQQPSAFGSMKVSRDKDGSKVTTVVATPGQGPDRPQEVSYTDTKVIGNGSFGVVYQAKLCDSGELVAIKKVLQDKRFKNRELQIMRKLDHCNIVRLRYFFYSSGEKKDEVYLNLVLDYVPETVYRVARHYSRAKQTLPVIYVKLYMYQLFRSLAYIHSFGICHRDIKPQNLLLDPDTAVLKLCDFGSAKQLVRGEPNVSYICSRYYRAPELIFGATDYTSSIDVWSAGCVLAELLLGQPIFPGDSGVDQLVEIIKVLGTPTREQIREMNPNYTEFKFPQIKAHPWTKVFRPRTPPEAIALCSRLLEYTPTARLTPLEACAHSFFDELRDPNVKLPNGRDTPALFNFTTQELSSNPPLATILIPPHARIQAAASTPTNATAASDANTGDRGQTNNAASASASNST

Cc1ccc(-c2ccnc(Nc3ccc(S(N)(=O)=O)cc3)n2)s1
solubility [1]: 8 µg/mL (≈ 23.1 µM) | IC50 [2]: 0.2 µM

Cc1ccc(-c2ccnc(N(C)c3ccc(S(N)(=O)=O)cc3)n2)s1
solubility [1]: 15 µg/mL (≈ 41.6 µM) | IC50 [2]: 65 µM

NS(=O)(=O)c1ccc(Nc2nccc(-c3ccc4ccccc4c3)n2)cc1
solubility [1]: < 0.1 µg/mL | IC50 [2]: 0.31 µM

CC(=O)NCC1CCN(c2nccc(-c3ccc4ccccc4c3)n2)CC1
solubility [1]: 1 µg/mL (≈ 2.77 µM) | IC50 [2]: > 10 µM

NC1CCN(c2nccc(-c3ccc4ccccc4c3)n2)CC1
solubility [1]: > 100 µg/mL | IC50 [2]: > 50 µM

NCC1CCN(c2nccc(-c3ccc4ccccc4c3)n2)CC1
Papp [3]: 5.9 ×10⁻⁶ cm/s | Activity (Rattus norvegicus [4]): Active | half-life [5]: 8.2 h | Activity (Rattus norvegicus [6]): Dose-dependent effect | half-life at 1 µM [7]: > 0.5 h | Cmax [8]: 277 ng/mL | Vd [9]: 22 L/kg | Activity (Mus musculus [10]): Active | solubility [1]: 65 µg/mL (≈ 204 µM) | AUC(0-inf) [11]: 3990 ng·h/mL | AUC(0-inf) [12]: 1030 ng·h/mL | clearance [13]: 32 mL/min/kg | IC50 [2]: > 100 µM | bioavailability [14]: 78% | Activity (Mus musculus [15]): inactive | half-life [16]: 5.6 h | Tmax [17]: 4.7 h
